In paper PMC9041111 (RSC Advances, 2021):
Each block holds one compound with its values, some of them ahead of it.

Experiments:
[1] = molecular target: KCa3.1 channel (Homo sapiens, UniProt O15554); experiment: whole-cell patch clamp on A549-3R cells, 1-EBIO activated KCa3.1 current; format: cell-based
[2] = in vitro metabolism with mouse liver microsomes and NADPH, LC-MS/MS; format: in vitro ADME; settings: mouse liver microsomes, NADPH, 37 °C, 90 min
How it was run: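 The non-radioactive fluorinated reference compound was incubated with mouse liver microsomes and NADPH at 37 °C for 90 min. The reaction was stopped with CH3CN/CH3OH (1:1), cooled and centrifuged to remove protein. The supernatant was analysed by ESI LC-MS/MS (qToF). The metabolite was assigned from the accurate m/z of the [M + H]+ ion against the calculated exact mass.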

[3] = chemical stability under 18F-labelling conditions; format: physicochemical; settings: 10 min, DMF

KCa3.1 channel, sequence (O15554 whole entry): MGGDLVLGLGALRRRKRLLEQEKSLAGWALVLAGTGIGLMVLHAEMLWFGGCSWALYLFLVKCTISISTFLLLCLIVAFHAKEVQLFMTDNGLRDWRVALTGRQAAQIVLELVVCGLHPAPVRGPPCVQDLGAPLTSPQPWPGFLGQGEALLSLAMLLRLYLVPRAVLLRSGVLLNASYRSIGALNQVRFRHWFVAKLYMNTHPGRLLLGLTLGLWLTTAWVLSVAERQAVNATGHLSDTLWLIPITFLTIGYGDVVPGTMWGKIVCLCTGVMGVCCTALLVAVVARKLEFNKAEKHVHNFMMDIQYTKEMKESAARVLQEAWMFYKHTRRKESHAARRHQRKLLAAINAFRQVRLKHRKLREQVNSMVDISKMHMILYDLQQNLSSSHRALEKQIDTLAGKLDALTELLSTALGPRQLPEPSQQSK

effect on current (current density) in patch clamp ([1]; 1-EBIO 50 μM, applied 2-5 min, n = 5): increased outward current
SMILES: CCn1c(=O)[nH]c2ccccc21 [1-EBIO, 1-ethyl-2-benzimidazolone]

effect on 1-EBIO activated KCa3.1 mediated current ([1]; 28 at 10 μM after 1-EBIO 50 μM, n = 5): reduced ionic current
main metabolite [2]: phenol 9
SMILES: NC(=O)C(c1ccccc1)(c1ccc(F)cc1)c1ccc(OCCF)cc1 (centres unmarked) [compound 28]

effect on 1-EBIO activated KCa3.1 mediated current ([1]; senicapoc 1 μM, applied consecutively after 28, n = 5): complete inhibition
Stability (TLC) ([3]; (NH4)2C2O4 (5 eq.), 90 °C): Stable
Stability (TLC) ([3]; (NH4)2C2O4 (5 eq.), 110 °C): Stable
Stability (TLC) ([3]; (NH4)2C2O4 (5 eq.), 130 °C): Stable
Stability (TLC) ([3]; K2CO3 (5 eq.), 90 °C): Partial decomposition
Stability (TLC) ([3]; K2CO3 (5 eq.), 110 °C): Partial decomposition
Stability (TLC) ([3]; K2CO3 (5 eq.), 130 °C): Complete decomposition
Stability (TLC) ([3]; TBAF (5 eq.), 90 °C): Complete decomposition
Stability (TLC) ([3]; TBAF (5 eq.), 110 °C): Complete decomposition
Stability (TLC) ([3]; TBAF (5 eq.), 130 °C): Complete decomposition
Stability (TLC) ([3]; no base, 130 °C): Stable
SMILES: NC(=O)C(c1ccccc1)(c1ccc(F)cc1)c1ccc(F)cc1 [senicapoc]
